Measured values taken from ChEMBL document CHEMBL1140127, “Enantiomeric propanolamines as selective N-methyl-D-aspartate 2B receptor antagonists” (J Med Chem, 2008).
pIC50: −log10 of the molar value. Calls of active or inactive are those of the source. No cut-off for these calls is given here.

How the values were obtained:
[1] = target: Voltage-gated inwardly rectifying potassium channel KCNH2 (Homo sapiens, UniProt Q12809); test: Displacement of [3H]astemizole from human ERG expressed in HEK293 cells
Sequence of Voltage-gated inwardly rectifying potassium channel KCNH2 (Q12809 whole entry): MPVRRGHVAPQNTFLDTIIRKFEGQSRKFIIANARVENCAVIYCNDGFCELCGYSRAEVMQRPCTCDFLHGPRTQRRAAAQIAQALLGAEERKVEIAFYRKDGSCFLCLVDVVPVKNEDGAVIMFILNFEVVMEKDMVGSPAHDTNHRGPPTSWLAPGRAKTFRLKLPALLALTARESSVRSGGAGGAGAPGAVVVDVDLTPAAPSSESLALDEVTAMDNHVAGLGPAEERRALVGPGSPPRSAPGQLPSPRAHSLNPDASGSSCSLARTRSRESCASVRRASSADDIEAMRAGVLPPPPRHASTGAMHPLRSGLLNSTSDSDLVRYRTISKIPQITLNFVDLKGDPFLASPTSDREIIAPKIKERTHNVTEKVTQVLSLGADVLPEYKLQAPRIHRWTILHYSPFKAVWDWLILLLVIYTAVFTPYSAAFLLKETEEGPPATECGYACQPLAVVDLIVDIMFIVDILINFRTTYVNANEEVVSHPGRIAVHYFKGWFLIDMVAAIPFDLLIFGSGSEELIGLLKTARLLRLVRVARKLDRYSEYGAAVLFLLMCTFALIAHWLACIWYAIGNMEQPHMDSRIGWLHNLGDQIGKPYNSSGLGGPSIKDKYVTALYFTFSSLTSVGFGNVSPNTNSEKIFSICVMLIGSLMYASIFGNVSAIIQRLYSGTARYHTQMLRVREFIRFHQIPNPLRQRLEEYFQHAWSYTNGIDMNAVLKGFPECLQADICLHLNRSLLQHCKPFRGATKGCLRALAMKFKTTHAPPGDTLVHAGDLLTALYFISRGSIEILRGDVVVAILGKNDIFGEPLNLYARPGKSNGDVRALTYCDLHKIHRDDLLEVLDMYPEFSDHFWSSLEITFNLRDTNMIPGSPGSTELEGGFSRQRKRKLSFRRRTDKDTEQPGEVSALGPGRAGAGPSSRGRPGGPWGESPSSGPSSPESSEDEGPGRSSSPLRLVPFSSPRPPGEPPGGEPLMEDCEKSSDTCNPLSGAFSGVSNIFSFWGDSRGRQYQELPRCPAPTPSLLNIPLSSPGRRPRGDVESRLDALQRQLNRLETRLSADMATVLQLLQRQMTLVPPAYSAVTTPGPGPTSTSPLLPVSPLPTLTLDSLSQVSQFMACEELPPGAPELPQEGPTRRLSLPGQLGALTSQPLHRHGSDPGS

[2] = target: Glutamate NMDA receptor; Grin1/Grin2b (Rattus norvegicus, UniProt P35439+Q00960); test: Inhibition of rat recombinant NR1/NR2B receptor expressed in Xenopus oocytes assessed as inhibition of glutamate and glycine-induced evoked current by two electrode voltage clamp method; type: cell-based, Oocyte
[3] = target: T1, Adrenergic receptor alpha-1 (Rattus norvegicus, UniProt P15823+P23944+P43140); test: Displacement of [3H]prazosin from alpha1 adrenergic receptor in rat brain; type: tissue-based
T1 sequence (P15823 whole entry): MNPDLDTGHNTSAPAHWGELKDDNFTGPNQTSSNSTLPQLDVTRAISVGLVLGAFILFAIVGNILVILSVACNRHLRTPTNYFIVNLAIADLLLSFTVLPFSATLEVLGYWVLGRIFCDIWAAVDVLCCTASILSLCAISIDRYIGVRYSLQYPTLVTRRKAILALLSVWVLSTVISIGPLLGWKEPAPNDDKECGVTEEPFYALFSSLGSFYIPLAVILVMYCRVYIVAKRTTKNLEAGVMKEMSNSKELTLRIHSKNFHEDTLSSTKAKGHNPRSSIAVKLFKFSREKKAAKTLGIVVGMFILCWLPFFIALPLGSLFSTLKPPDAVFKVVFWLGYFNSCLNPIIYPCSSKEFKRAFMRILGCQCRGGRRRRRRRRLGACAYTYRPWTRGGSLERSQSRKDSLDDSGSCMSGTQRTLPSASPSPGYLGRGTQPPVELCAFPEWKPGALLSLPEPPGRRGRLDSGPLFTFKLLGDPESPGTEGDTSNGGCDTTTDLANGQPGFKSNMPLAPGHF
T1 sequence (P23944 whole entry): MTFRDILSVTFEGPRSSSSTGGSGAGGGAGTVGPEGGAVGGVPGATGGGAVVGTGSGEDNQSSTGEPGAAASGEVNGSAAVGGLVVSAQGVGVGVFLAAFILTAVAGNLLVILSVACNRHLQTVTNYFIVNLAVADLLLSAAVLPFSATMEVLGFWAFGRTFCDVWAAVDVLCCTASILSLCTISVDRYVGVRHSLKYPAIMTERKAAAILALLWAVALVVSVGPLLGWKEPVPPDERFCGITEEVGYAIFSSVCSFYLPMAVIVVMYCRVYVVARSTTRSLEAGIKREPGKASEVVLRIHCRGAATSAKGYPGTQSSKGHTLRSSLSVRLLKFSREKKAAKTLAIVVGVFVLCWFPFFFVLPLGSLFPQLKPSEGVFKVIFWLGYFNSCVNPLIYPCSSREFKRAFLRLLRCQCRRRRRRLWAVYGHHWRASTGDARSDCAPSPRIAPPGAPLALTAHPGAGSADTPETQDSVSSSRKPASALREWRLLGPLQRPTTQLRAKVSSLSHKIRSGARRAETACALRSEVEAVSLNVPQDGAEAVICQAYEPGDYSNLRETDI
T1 sequence (P43140 whole entry): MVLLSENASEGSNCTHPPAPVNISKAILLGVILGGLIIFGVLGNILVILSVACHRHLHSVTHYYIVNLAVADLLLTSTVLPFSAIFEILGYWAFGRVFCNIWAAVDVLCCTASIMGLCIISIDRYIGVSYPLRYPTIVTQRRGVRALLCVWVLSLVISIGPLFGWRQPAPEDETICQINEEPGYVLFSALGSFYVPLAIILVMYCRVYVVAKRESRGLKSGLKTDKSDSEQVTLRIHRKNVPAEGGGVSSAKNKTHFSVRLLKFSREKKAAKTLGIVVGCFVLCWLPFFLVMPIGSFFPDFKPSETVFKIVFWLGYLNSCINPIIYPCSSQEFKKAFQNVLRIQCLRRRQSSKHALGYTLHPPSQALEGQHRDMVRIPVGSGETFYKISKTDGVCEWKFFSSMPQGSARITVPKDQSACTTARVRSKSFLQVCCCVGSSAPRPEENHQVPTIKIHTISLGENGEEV
Method in brief: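 Rat brain membranes; displacement of [3H]-prazosin at 4–6 concentrations, each point in duplicate. IC50 from displacement curves fitted by nonlinear least-squares regression.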

[4] = target: Glutamate NMDA receptor; Grin1/Grin2b (Rattus norvegicus) (UniProt P35439+Q00960); test: Inhibition of rat wild type NR1/NR2B receptor expressed in Xenopus oocytes at 100 nM by two electrode voltage clamp method; type: cell-based; details: Oocyte
[5] = system: Glutamate receptor ionotropic, NMDA 2B (Rattus norvegicus), Q00960 [E201R]; test: Inhibition of rat NR1/NR2B(E201R) mutant receptor expressed in Xenopus oocytes at 100 nM by two electrode voltage clamp method; type: cell-based; details: Oocyte
[6] = system: Glutamate receptor ionotropic, NMDA 1 (Rattus norvegicus), P35439 [H134A]; test: Inhibition of rat NR1(H134A)/NR2B mutant receptor expressed in Xenopus oocytes at 100 nM by two electrode voltage clamp method; type: cell-based; details: Oocyte
Rattus norvegicus [7] = test: Anticonvulsant activity in Sprague-Dawley rat assessed as inhibition of electroshock-induced tonic hind limb extension at 30 mg/kg, ip administered 30 mins before electroshock; type: functional, organism-based; parameters: dose 30 mg/kg; details: Hindlimb
Method in brief: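 Male Sprague–Dawley rats, 100–125 g, with 1% lidocaine dropped into each conjunctiva before maximal electroshock. Compound given ip in DMSO 30 min before the stimulus. Tested on three consecutive days: untreated on days 1 and 3, compound on day 2. Duration of tonic hind limb extension scored visually. Vehicle served as negative control and carbamazepine 60 mg/kg as positive control. ANOVA with Bonferroni post hoc test.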

[8] = Half life in rat plasma at 4 mg/kg, iv administered as single dose by LC-MS/MS analysis; type: ADME, organism-based; parameters: dose 4 mg/kg, route intravenous
Method in brief: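 Rats, n = 3, fasted overnight and given a single 4 mg/kg iv bolus via the tail vein in 2% dimethyl acetamide/98% 5% hydroxypropyl cyclodextrin. Blood collected into K-EDTA from the orbital plexus at 5, 30, 120 and 240 min. Plasma extracted with cold acetonitrile and analyzed by LC-MS/MS in MRM mode against a standard curve.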

Mus musculus [9] = test: Effect on motor coordination in mouse at 0.3 mg/kg, ip administered 20 mins prior to test after 5 days by rotarod test; type: ADME, organism-based; parameters: dose 0.3 mg/kg, route intraperitoneal; details: in vivo
Method in brief: (§1)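 Accelerating rotarod: starts at 5 rpm, then after 10 s ramps 5 to 35 rpm over 5 min; latency to fall recorded automatically. Four trials daily, 25 min apart, for 5 days. On day 5 mice randomised and dosed ip (25% DMSO/75% saline, 5 mL/kg) 20 min before the first trial. Tester blinded; ANOVA with Dunnett's post hoc.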

Rattus norvegicus [10] = test: Effect on locomotor activity in Sprague-Dawley rat at 0.3 mg/kg, ip; type: functional; details: route intraperitoneal
Method in brief: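 Rats habituated to the test room at least 30 min, then basal horizontal activity recorded 1 h in photobeam activity chambers. Animals then dosed ip and returned to the chamber for 2 h. Vehicle group run each day. Compared with vehicle by ANOVA with Dunnett's post hoc.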

Mus musculus [11] = test: Effect on motor coordination in mouse at 0.6 mg/kg, ip administered 20 mins prior to test after 5 days by rotarod test; type: ADME, organism-based; parameters: dose 0.6 mg/kg, route intraperitoneal; details: in vivo; method in brief: as §1

SMILES	pIC50 [1]	pIC50 [2]	IC50 [3]	half-life [8]	further results
Cc1ccc(CCNC[C@H](O)COc2ccc(NS(C)(=O)=O)cc2)cc1C	5.62	6.68	2200 nM	–	–
CS(=O)(=O)Nc1ccc(OC[C@@H](O)CNCCc2ccc(F)c(F)c2)cc1	5.79	6.45	> 10000 nM	–	–
CN(CCc1ccc(Cl)c(Cl)c1)CC(O)COc1ccc(NS(C)(=O)=O)cc1 (racemic)	–	–	–	–	inhibition [4]: 67.1%; inhibition [5]: 4.2%; inhibition [6]: 8.9%; Activity (Rattus norvegicus [7]): Active
CS(=O)(=O)Nc1ccc(OC[C@@H](O)CNCCc2ccc(Cl)c(F)c2)cc1	5.72	7.17	> 10000 nM	–	–
CCN(CCc1ccc(Cl)c(Cl)c1)C[C@H](O)COc1ccc(NS(C)(=O)=O)cc1	–	7.02	3500 nM	36 min	–
CS(=O)(=O)Nc1ccc(OC[C@@H](O)CN(CCc2ccc(Cl)c(Cl)c2)Cc2cccc(O)c2)cc1	–	6.62	> 10000 nM	36 min	–
CS(=O)(=O)Nc1ccc(OC[C@@H](O)CN(CCO)CCc2ccc(Cl)c(Cl)c2)cc1	–	6.91	–	36 min	Activity (Rattus norvegicus [7]): Active
CCCCN(CCc1ccc(Cl)c(Cl)c1)C[C@H](O)COc1ccc(NS(C)(=O)=O)cc1	–	6.38	4900 nM	36 min	–
CS(=O)(=O)Nc1ccc(OC[C@@H](O)CN(CCc2ccc(Cl)c(Cl)c2)Cc2ccccn2)cc1	–	5.56	–	36 min	–
C[C@]12N[C@H](Cc3ccccc31)c1ccccc12 [DIZOCILPINE]	–	–	–	–	Activity (Mus musculus [9]): Toxic; Activity (Rattus norvegicus [10]): 38233; Activity (Mus musculus [11]): Toxic
